Data from ChEMBL document CHEMBL1141179 (J Med Chem, 2005).

Assays:
[1] = molecular target: Somatostatin receptor type 4 (Homo sapiens, UniProt P31391); assay: Inhibition of 125I-[Leu8,D-Trp22,Tyr25]SRIF-28 binding to human somatostatin receptor type 4
[2] = molecular target: Somatostatin receptor type 1 (Homo sapiens, UniProt P30872); assay: Inhibition of 125I-[Leu8,D-Trp22,Tyr25]SRIF-28 binding to human somatostatin receptor type 1
In short: (§1)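 Human sst1 or sst5 receptor stably expressed in CHO-K1 cells. 20 µm cryostat sections of cell membrane pellets were used for receptor autoradiography. IC50 (nM) came from competitive radioligand displacement. Values are mean ± SEM when N ≥ 3; otherwise mean with single values.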

[3] = molecular target: Somatostatin receptor type 3 (Homo sapiens, UniProt P32745); assay: Inhibition of 125I-[Leu8,D-Trp22,Tyr25]SRIF-28 binding to human somatostatin receptor type 3
In short: (§2)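 Human sst2 or sst3 receptor stably expressed in CCL39 cells. 20 µm cryostat sections of cell membrane pellets were used for autoradiographic binding. IC50 (nM) came from competitive displacement. Values are mean ± SEM when N ≥ 3; otherwise mean with single values.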

[4] = molecular target: Somatostatin receptor type 2 (Homo sapiens, UniProt P30874); assay: Inhibition of 125I-[Leu8,D-Trp22,Tyr25]SRIF-28 binding to human somatostatin receptor type 2; in short: as §2
[5] = molecular target: Somatostatin receptor type 5 (Homo sapiens, UniProt P35346); assay: Inhibition of 125I-[Leu8,D-Trp22,Tyr25]SRIF-28 binding to human somatostatin receptor type 5; in short: as §1
Chain of Somatostatin receptor type 5 (P35346 whole entry): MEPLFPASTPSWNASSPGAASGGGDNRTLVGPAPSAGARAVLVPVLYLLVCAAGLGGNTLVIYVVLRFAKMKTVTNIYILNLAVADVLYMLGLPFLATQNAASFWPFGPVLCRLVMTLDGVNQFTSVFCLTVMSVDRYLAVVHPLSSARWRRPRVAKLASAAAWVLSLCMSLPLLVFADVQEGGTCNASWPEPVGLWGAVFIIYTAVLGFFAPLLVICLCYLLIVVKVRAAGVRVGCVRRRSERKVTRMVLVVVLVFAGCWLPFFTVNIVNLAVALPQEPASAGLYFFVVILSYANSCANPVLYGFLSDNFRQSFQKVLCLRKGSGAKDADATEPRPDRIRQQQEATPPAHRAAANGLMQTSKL

Chain of Somatostatin receptor type 3 (P32745 whole entry): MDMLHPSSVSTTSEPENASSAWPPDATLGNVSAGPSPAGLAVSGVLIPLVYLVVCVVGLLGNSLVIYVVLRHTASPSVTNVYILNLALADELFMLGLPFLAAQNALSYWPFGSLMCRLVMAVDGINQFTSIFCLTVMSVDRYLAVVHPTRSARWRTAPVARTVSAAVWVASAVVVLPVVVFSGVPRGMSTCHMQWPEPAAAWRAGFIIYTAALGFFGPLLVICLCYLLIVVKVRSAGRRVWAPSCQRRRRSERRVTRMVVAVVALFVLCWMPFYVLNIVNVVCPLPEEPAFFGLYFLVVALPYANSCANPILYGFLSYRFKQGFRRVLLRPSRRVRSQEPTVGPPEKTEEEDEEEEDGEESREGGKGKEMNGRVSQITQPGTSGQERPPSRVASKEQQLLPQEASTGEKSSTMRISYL
Chain of Somatostatin receptor type 4 (P31391 whole entry): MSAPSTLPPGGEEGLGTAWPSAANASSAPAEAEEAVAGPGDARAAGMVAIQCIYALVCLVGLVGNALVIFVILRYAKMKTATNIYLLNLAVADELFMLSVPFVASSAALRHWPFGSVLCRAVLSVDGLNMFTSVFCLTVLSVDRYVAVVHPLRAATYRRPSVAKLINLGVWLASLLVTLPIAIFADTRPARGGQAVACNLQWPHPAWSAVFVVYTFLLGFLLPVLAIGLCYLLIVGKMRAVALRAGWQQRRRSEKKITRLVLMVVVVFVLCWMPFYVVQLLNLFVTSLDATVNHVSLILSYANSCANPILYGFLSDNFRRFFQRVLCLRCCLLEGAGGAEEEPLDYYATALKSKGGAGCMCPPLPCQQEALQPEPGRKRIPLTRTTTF
Chain of Somatostatin receptor type 2 (P30874 whole entry): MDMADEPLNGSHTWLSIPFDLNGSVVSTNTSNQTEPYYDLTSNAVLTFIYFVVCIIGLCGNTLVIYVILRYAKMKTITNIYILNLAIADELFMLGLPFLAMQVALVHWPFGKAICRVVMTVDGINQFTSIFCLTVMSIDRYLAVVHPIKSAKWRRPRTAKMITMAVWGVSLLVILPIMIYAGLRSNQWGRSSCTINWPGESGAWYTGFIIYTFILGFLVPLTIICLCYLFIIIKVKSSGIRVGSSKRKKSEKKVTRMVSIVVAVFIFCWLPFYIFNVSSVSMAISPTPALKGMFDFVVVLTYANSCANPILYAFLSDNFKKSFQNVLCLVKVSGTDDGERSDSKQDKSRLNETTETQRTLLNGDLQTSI
Chain of Somatostatin receptor type 1 (P30872 whole entry): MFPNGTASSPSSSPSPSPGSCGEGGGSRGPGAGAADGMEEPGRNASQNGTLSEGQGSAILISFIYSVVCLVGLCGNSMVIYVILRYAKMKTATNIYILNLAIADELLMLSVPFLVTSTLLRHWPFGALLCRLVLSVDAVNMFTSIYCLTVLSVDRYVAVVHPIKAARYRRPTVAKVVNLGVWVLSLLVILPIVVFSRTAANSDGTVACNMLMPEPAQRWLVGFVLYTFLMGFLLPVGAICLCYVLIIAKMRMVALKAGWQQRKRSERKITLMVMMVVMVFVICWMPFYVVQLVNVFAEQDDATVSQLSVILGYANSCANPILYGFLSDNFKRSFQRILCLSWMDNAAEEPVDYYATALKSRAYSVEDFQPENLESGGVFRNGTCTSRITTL

SMILES | IC50 [1] [nM] | IC50 [2] [nM] | IC50 [3] [nM] | IC50 [4] [nM] | IC50 [5] [nM]
C[C@@H](O)[C@@H]1NC(=O)[C@H](CCCCN)NC(=O)[C@@H](Cc2c[nH]c3ccccc23)NC(=O)[C@H](Cc2ccccc2)NC(=O)[C@H](Cc2ccccc2)NC(=O)[C@H](CCCCN)NC(=O)[C@@H](N)CSSC[C@@H](C(=O)O)NC(=O)[C@H](Cc2ccccc2)NC1=O | 0.6 | 5.3 | 39 | 15 | 13
CC(C)NCc1ccc(C[C@@H]2NC(=O)[C@@H](Cc3c[nH]c4ccccc34)NC(=O)[C@@H]3CCC(=O)NCCCC[C@H](NC(=O)[C@H](Cc4ccccc4)NC(=O)[C@H]([C@@H](C)O)NC2=O)C(=O)N[C@@H](CO)C(=O)N[C@H](C(N)=O)CSSC[C@H](NC(=O)[C@@H](N)Cc2ccc(O)cc2)C(=O)N[C@@H](CCCCN)C(=O)N[C@@H](Cc2ccccc2)C(=O)N3)cc1 | > 1000 | 181 | > 1000 | > 1000 | > 1000
CC(C)NCc1ccc(C[C@H]2C(=O)N[C@@H]([C@@H](C)O)C(=O)N[C@@H](Cc3ccc(O)c(I)c3)C(=O)N[C@H]3CCCCCCNC(=O)CC[C@H](NC(=O)[C@H](Cc4ccccc4)NC(=O)[C@H](CCCCN)NC(=O)[C@@H](N)CSSC[C@@H](C(=O)O)NC(=O)[C@H](CO)NC3=O)C(=O)N[C@H](Cc3c[nH]c4ccccc34)C(=O)N2C)cc1 | 611 | 46 | > 1000 | > 1000 | > 1000
C[C@@H](O)[C@@H]1NC(=O)[C@H](CCCCN)NC(=O)[C@@H](Cc2c[nH]c3ccccc23)NC(=O)[C@H](Cc2ccccc2)NC(=O)[C@H](Cc2ccccc2)NC(=O)[C@H](CC(N)=O)NC(=O)[C@@H](N)CSSC[C@@H](C(=O)O)NC(=O)[C@H](Cc2ccccc2)NC1=O | 1.2 | 59 | 189 | 95 | 31
CC(C)NCc1ccc(C[C@@H]2NC(=O)[C@@H](Cc3c[nH]c4ccccc34)NC(=O)[C@@H]3CCC(=O)NCCC(=O)NCCC[C@H](NC(=O)[C@H](Cc4ccccc4)NC(=O)[C@H]([C@@H](C)O)NC2=O)C(=O)N[C@@H](CO)C(=O)N[C@H](C(=O)O)CSSC[C@H](NC(=O)[C@@H](N)Cc2ccc(O)cc2)C(=O)N[C@@H](CCCCN)C(=O)N[C@@H](Cc2ccccc2)C(=O)N3)cc1 | > 1000 | 64 | > 1000 | > 1000 | > 1000
C[C@@H](O)[C@@H]1NC(=O)[C@H](CCCCN)NC(=O)[C@@H](Cc2c[nH]c3ccccc23)NC(=O)[C@H](Cc2ccccc2)NC(=O)[C@@H](N)CSSC[C@@H](C(=O)O)NC(=O)[C@H](Cc2ccccc2)NC1=O | 229 | > 1000 | > 1000 | 531 | > 1000
C[C@@H](O)[C@@H]1NC(=O)[C@H](CCCCN)NC(=O)[C@@H](Cc2c[nH]c3ccccc23)NC(=O)[C@H](Cc2ccccc2)NC(=O)[C@H](Cc2ccccc2)NC(=O)[C@@H](N)CSSC[C@@H](C(=O)O)NC1=O | > 1000 | > 1000 | > 1000 | 598 | > 1000
CC(C)NCc1ccc(C[C@@H]2NC(=O)[C@@H](Cc3c[nH]c4ccccc34)NC(=O)[C@@H]3CCC(=O)NCCCC(=O)NCCCC[C@H](NC(=O)[C@H](Cc4ccccc4)NC(=O)[C@H]([C@@H](C)O)NC2=O)C(=O)N[C@@H](CO)C(=O)N[C@H](C(=O)O)CSSC[C@H](NC(=O)[C@@H](N)Cc2ccc(O)cc2)C(=O)N[C@@H](CCCCN)C(=O)N[C@@H](Cc2ccccc2)C(=O)N3)cc1 | > 1000 | 274 | > 1000 | > 1000 | > 1000
C[C@@H](O)[C@@H]1NC(=O)[C@H](Cc2ccccc2)NC(=O)[C@H]([C@@H](C)O)NC(=O)[C@H](CCCCN)NC(=O)[C@@H](Cc2c[nH]c3ccccc23)NC(=O)[C@H](Cc2ccccc2)NC(=O)[C@H](Cc2ccccc2)NC(=O)[C@@H](N)CSSC[C@@H](C(=O)O)NC1=O | 1 | 197 | 52 | 1.9 | 43
CC(C)NCc1ccc(C[C@H]2C(=O)N[C@@H]([C@@H](C)O)C(=O)N[C@@H](Cc3ccc(O)c(I)c3)C(=O)N[C@H]3CCCCNC(=O)CC[C@H](NC(=O)[C@H](Cc4ccccc4)NC(=O)[C@H](CCCCN)NC(=O)[C@@H](N)CSSC[C@@H](C(=O)O)NC(=O)[C@H](CO)NC3=O)C(=O)N[C@H](Cc3c[nH]c4ccccc34)C(=O)N2C)cc1 | > 1000 | 14 | 254 | > 1000 | > 1000
CC(C)NCc1ccc(C[C@@H]2NC(=O)[C@@H](Cc3c[nH]c4ccccc34)NC(=O)[C@@H]3CCC(=O)NCCCC[C@H](NC(=O)[C@H](Cc4ccc(O)cc4)NC(=O)[C@H]([C@@H](C)O)NC2=O)C(=O)N[C@@H](CO)C(=O)N[C@H](C(N)=O)CSSC[C@H](N)C(=O)N[C@@H](CCCCN)C(=O)N[C@@H](Cc2ccccc2)C(=O)N3)cc1 | > 1000 | 18 | > 1000 | > 1000 | > 1000
C[C@@H](O)[C@@H]1NC(=O)[C@H](Cc2ccccc2)NC(=O)[C@H]([C@@H](C)O)NC(=O)[C@H](CCCCN)NC(=O)[C@@H](Cc2c[nH]c3ccccc23)NC(=O)[C@H](Cc2ccccc2)NC(=O)[C@H](Cc2ccccc2)NC(=O)[C@H](CC(N)=O)NC(=O)[C@@H](N)CSSC[C@@H](C(=O)O)NC1=O | 1.4 | 112 | 11 | 5 | 9.5
CC(C)NCc1ccc(C[C@@H]2NC(=O)[C@@H](Cc3c[nH]c4ccccc34)NC(=O)[C@@H]3CCC(=O)NCCC(=O)NCC[C@H](NC(=O)[C@H](Cc4ccccc4)NC(=O)[C@H]([C@@H](C)O)NC2=O)C(=O)N[C@@H](CO)C(=O)N[C@H](C(=O)O)CSSC[C@H](NC(=O)[C@@H](N)Cc2ccc(O)cc2)C(=O)N[C@@H](CCCCN)C(=O)N[C@@H](Cc2ccccc2)C(=O)N3)cc1 | > 1000 | 74 | > 1000 | > 1000 | > 1000
CC(C)NCc1ccc(C[C@H]2C(=O)N[C@@H]([C@@H](C)O)C(=O)N[C@@H](Cc3ccc(O)c(I)c3)C(=O)N[C@@H]3CCCCCCNC(=O)CC[C@H](NC(=O)[C@H](Cc4ccccc4)NC(=O)[C@H](CCCCN)NC(=O)[C@@H](N)CSSC[C@@H](C(=O)O)NC(=O)[C@H](CO)NC3=O)C(=O)N[C@H](Cc3c[nH]c4ccccc34)C(=O)N2C)cc1 | 215 | 620 | > 1000 | > 1000 | > 1000
CC(C)NCc1ccc(C[C@@H]2NC(=O)[C@@H](Cc3c[nH]c4ccccc34)NC(=O)[C@@H](NC(=O)[C@@H](N)Cc3ccccc3)CCC(=O)NCCCC[C@@H](C(=O)N[C@@H](CO)C(=O)O)NC(=O)[C@H](Cc3ccccc3)NC(=O)[C@H]([C@@H](C)O)NC2=O)cc1 | > 1000 | > 1000 | > 1000 | > 1000 | > 1000
CC(C)NCc1ccc(C[C@@H]2NC(=O)[C@@H](Cc3c[nH]c4ccccc34)NC(=O)[C@@H]3CCC(=O)NCCCC(=O)NCCC[C@H](NC(=O)[C@H](Cc4ccccc4)NC(=O)[C@H]([C@@H](C)O)NC2=O)C(=O)N[C@@H](CO)C(=O)N[C@H](C(=O)O)CSSC[C@H](NC(=O)[C@@H](N)Cc2ccc(O)cc2)C(=O)N[C@@H](CCCCN)C(=O)N[C@@H](Cc2ccccc2)C(=O)N3)cc1 | > 1000 | 167 | > 1000 | > 1000 | > 1000
C[C@@H](O)[C@@H]1NC(=O)[C@H](Cc2ccccc2)NC(=O)[C@H]([C@@H](C)O)NC(=O)[C@H](CCCCN)NC(=O)[C@@H](Cc2c[nH]c3ccccc23)NC(=O)[C@H](Cc2ccccc2)NC(=O)[C@H](Cc2ccccc2)NC(=O)[C@@H](N)CSSC[C@@H](C(=O)O)NC(=O)[C@H](CO)NC1=O | 3.3 | 79 | 222 | 28 | 8.6
CC(C)NCc1ccc(C[C@@H]2NC(=O)[C@@H](Cc3c[nH]c4ccccc34)NC(=O)[C@@H]3CCC(=O)NCCCC[C@H](NC(=O)[C@H](Cc4ccccc4)NC(=O)[C@H]([C@@H](C)O)NC2=O)C(=O)N[C@@H](CO)C(=O)N[C@H](C(=O)O)CSSC[C@H](NC(=O)[C@@H](N)Cc2ccc(O)c(I)c2)C(=O)N[C@@H](CCCCN)C(=O)N[C@@H](Cc2ccccc2)C(=O)N3)cc1 | > 1000 | 89 | > 1000 | > 1000 | > 1000
CC(C)NCc1ccc(C[C@@H]2NC(=O)[C@@H](Cc3c[nH]c4ccccc34)NC(=O)[C@@H]3CCC(=O)NCCCC(=O)NCC[C@H](NC(=O)[C@H](Cc4ccccc4)NC(=O)[C@H]([C@@H](C)O)NC2=O)C(=O)N[C@@H](CO)C(=O)N[C@H](C(=O)O)CSSC[C@H](NC(=O)[C@@H](N)Cc2ccc(O)cc2)C(=O)N[C@@H](CCCCN)C(=O)N[C@@H](Cc2ccccc2)C(=O)N3)cc1 | > 1000 | 61 | > 1000 | > 1000 | > 1000
CC(C)NCc1ccc(C[C@@H]2NC(=O)C(Cc3c[nH]c4ccccc34)NC(=O)[C@H](Cc3ccccc3)NC(=O)[C@@H](Cc3ccccc3)NC(=O)[C@H](NC(=O)[C@@H](N)Cc3ccc(O)cc3)CSSC[C@@H](C(=O)O)NC(=O)[C@@H]([C@@H](C)O)NC(=O)[C@H](Cc3ccccc3)NC(=O)[C@@H]([C@@H](C)O)NC2=O)cc1 (stereo in doubt) | > 1000 | 720 | 445 | > 1000 | 
